Measured values from different studies.
Protocols differ between the studies behind these lines.
Target: Cytoplasmic tyrosine-protein kinase BMX (BMX, Homo sapiens, UniProt P51813)
Residues used in one study (P51813 1-675): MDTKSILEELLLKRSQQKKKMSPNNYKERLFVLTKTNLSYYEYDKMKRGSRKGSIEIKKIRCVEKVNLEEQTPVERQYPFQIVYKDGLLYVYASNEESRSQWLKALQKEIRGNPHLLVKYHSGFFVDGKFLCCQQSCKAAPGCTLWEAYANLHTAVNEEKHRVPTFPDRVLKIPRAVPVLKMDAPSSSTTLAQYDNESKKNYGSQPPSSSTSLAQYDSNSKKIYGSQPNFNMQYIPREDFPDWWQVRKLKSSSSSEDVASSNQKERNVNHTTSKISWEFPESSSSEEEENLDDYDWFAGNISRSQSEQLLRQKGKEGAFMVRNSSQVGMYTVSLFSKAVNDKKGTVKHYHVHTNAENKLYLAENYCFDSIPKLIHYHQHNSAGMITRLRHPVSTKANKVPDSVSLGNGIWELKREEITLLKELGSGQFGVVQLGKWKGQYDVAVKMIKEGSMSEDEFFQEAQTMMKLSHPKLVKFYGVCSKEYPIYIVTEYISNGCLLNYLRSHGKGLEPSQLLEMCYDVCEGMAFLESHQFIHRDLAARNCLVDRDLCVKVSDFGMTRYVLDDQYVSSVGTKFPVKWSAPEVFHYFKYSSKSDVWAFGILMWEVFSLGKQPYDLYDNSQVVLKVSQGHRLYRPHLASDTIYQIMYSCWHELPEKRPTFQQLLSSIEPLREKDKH

CN(C)C1CCN(CC#Cc2nn(C3CCCC3)c3nc(NCc4ccccc4)ncc23)C1 (stereo not shown)
inhibition (enzyme activity; inhibitor; FRET; 10 µM): 14%

COc1cc2c(N3CCN(C(=O)Nc4ccc(OC(C)C)cc4)CC3)ncnc2cc1OCCCN1CCCCC1
remaining signal (cell-free assay; 0.5 µM): 109%

CC1=C(C#N)[C@@H](c2ccc3[nH]nc(C)c3c2)C(C#N)=C(c2ccc(Cl)cc2)N1
remaining binding (cell-free assay; competition with immobilised ligand; 1 µM): 100%

Cn1c2c(c3ccc(Cl)c(Cl)c31)C(C#N)C1(CCCC1)NC2=O (stereo not shown)
ΔTm (thermal stability; DSF; 10 µM): 0 °C

CCCS(=O)(=O)Nc1ccc(F)c(C(=O)c2c[nH]c3ncc(-c4ccc(Cl)cc4)cc23)c1F
inhibition (enzyme activity; inhibitor; 1 µM): < 20%

Cc1ccc(Nc2nccc(N(C)c3ccc4c(C)n(C)nc4c3)n2)cc1S(N)(=O)=O
inhibition (enzyme activity; inhibitor; 10 µM): 70%

O=C(Nc1cnc(Oc2ccc(F)cc2)nc1)N1CCc2ncccc2[C@@H]1c1ccc(F)cc1
remaining binding (cell-free assay; competition with immobilised ligand; 1 µM): 94%

COc1cc2nccc(Oc3ccc(NC(=S)NC(=O)c4ccccc4C)cc3)c2cc1OC
remaining activity (enzyme activity; inhibitor; 0.5 µM): 30.6%

O=C(Nc1ccc(Oc2ccc(F)cc2)cc1)N1CCc2ncccc2[C@H]1c1ccc(F)cc1
remaining binding (cell-free assay; competition with immobilised ligand; 1 µM): 100%

C[C@@H](N)[C@H]1CC[C@H](C(=O)Nc2ccncc2)CC1
remaining activity (enzyme activity; inhibitor; 0.5 µM): 91.2%

CCC1(CC)NC(=O)c2c(c3ccc(Cl)c(Cl)c3n2C)C1C#N (stereo not shown)
ΔTm (thermal stability; DSF; 10 µM): 0.1 °C

CS(=O)(=O)c1cc(C2(NC(=O)c3cncc4c3cnn4-c3ccc(F)cc3)CC2)ccn1
remaining binding (cell-free assay; competition with immobilised ligand; 1 µM): 100%

C#Cc1cccc(Nc2ncnc3cc(OCCOC)c(OCCOC)cc23)c1
remaining signal (cell-free assay; 0.5 µM): 100%

Nc1c(C(=O)NCc2ccc(C(=O)NCCCC3CCCCC3)cc2)cnn1-c1ccccc1
remaining binding (cell-free assay; competition with immobilised ligand; 0.1 µM): 100%

CNC(=O)c1cc(Oc2ccc(NC(=O)Nc3ccc(Cl)c(C(F)(F)F)c3)cc2)ccn1
inhibition (enzyme activity; inhibitor; 10 µM): 9%

Nc1[nH]nc2nnc(-c3c(-c4ccccc4)nn4ccccc34)cc12
remaining activity (enzyme activity; inhibitor; 0.5 µM): 84.4%

c1ccc(N2CCN(Cc3nc4ccccc4[nH]3)CC2)nc1
remaining binding (cell-free assay; competition with immobilised ligand; 1 µM): 100%

Cn1cncc1C1=CN(c2ncnc3[nH]cnc23)CCS1
inhibition (enzyme activity; inhibitor; radiometric; 2 µM): 40%

Cn1c2c(Cl)c(Cl)ccc2c2cn[nH]c(=O)c21
ΔTm (thermal stability; DSF; 10 µM): 0.4 °C

FC(F)(F)c1ccc(/C=C/c2nc(COc3ccc(CCCCn4ccnn4)cc3)co2)cc1
remaining activity (enzyme activity; inhibitor; 0.5 µM): 99%

Cn1c2c(Cl)c(Cl)ccc2c2cc[nH]c(=O)c21
ΔTm (thermal stability; DSF; 10 µM): 0 °C

COc1cc2ncnc(Nc3ccc(Oc4ccccc4)c(C)c3C)c2cc1OC
inhibition (enzyme activity; inhibitor; 1 µM): 1%

O=C(Nc1cnn(-c2csc(C(=O)NC3COC3)c2)c1)Nc1ccccc1Cl
remaining activity (enzyme activity; inhibitor; 5 µM): 106%

CC(=O)N1CCC(c2ccc(C(=O)NC(=N)N)cc2C(F)(F)F)CC1
remaining binding (cell-free assay; competition with immobilised ligand; 1 µM): 100%

CCN(CC)CCNC(=O)c1c(C)[nH]c(/C=C2\C(=O)Nc3ccc(F)cc32)c1C
inhibition (enzyme activity; inhibitor; 0.3 µM): -1%

Cc1ccc(C(=O)NCc2ccsc2)cc1C#Cc1cn(C(C)C)c2ncnc(N)c12
activity vs control (enzyme activity; inhibitor; 1 µM): 2%

CC(C)[C@H](CO)Nc1nc(Nc2cc(N)cc(Cl)c2)c2ncn(C(C)C)c2n1
remaining activity (enzyme activity; inhibitor; 0.5 µM): 81.9%

Cn1c2c(c3ccc(Cl)c(Cl)c31)C(C#N)C1(CCOCC1)NC2=O (stereo not shown)
ΔTm (thermal stability; DSF; 10 µM): -0.3 °C

O=C(Nc1cccnn1)N1CCC(=Cc2cccc(Oc3ccc(C(F)(F)F)cn3)c2)CC1
remaining binding (cell-free assay; competition with immobilised ligand; 1 µM): 71%

C[S+]([O-])c1ccc(-c2nc(-c3ccncc3)c(-c3ccc(F)cc3)[nH]2)cc1 (stereo not shown)
remaining signal (cell-free assay; 0.5 µM): 94.4%

c1nc2c(Nc3ccc4c(c3)OCCO4)nc(Nc3ccc4c(c3)OCCO4)nc2[nH]1
activity vs control (enzyme activity; inhibitor; 10 µM): 9.7%
